Assay outcomes: PubChem, The Scripps Research Institute Molecular Screening Center
M5 ag – agonists of human muscarinic M5 receptor (CHRM5) | activation, % at 3 µM | CHO-K1 hM5 cells, Fluo-8 calcium fluorescence; 0% DMSO wells, 100% maximal acetylcholine response | P08912 | 360,000 compounds, 0.19% hits;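 active = activation above the run's mean over test compounds plus 3 SD, cut at about 23% in these data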;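 also: signal is peak over basal fluorescence ratio across the kinetic read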
Target sequence (P08912 whole entry, looked up): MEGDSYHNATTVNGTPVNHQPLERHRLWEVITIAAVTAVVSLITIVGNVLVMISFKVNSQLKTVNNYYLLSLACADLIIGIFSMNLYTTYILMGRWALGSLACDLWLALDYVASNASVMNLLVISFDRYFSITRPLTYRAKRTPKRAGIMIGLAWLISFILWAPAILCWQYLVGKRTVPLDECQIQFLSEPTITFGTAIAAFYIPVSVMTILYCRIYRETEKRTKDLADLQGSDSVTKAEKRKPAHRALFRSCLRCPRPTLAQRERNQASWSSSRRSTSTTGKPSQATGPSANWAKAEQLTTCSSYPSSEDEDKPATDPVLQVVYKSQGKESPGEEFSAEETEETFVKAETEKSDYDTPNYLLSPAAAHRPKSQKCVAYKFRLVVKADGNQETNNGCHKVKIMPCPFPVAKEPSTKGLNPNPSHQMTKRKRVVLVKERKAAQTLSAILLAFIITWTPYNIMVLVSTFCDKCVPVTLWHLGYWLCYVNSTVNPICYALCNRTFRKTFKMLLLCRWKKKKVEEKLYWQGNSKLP
CHRM5 antagonist – blocks acetylcholine activation of human M5 receptor. P08912. CHO-hM5 cells, Fluo-8 calcium fluorescence, ACh EC80. inhibition, % at 3 µM. 360,000 compounds, 0.59% hits;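 active = inhibition above a per-plate cutoff, the mean of that plate's test compounds plus 3 SD, cut at about 27% in these data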;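 also: 0% = acetylcholine EC80 with DMSO and 100% = DMSO without agonist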
CHRM4 PAM – CHRM4 positive allosteric modulation; activation, % at 3 µM; 360,000 compounds, 0.4% hits; AID 624126; CHO-K1 hM4/Gqi5, Fluo-8 calcium fluorescence, ACh EC20; 0% = ACh EC20, 100% = maximal ACh; P08173;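 active = activation above its plate's cutoff, the mean activation of sample wells plus 3 SD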
CHRM5 PAM – potentiates acetylcholine response at human M5 receptor; activation, % at 3 µM; 360,000 compounds, 0.3% hits; CHO-K1 hM5, Fluo-8 calcium, ACh EC20 PAM; 0% = ACh EC20, 100% = ACh EC100; P08912;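 active = activation above the run cutoff, the mean activation of all test compounds plus 3 SD, cut at about 18% in these data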
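system = human M5 receptor in CHO-K1 cells | compound = one concentration, 3 µM final (nominal) | schedule = Post-acetylcholine fluorescence recording 140 s | signal = Fluo-8 calcium dye fluorescence, kinetic read | benchmarks = low control EC20 acetylcholine (0%), high control EC100 acetylcholine (100%) | repeats = singlicate, one well per test compound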
CHRM4 agonist – agonists of human muscarinic M4 receptor (CHRM4); AID 624127; activation, % at 3 µM; 360,000 compounds, 0.14% hits; P08173; CHO-K1 hM4/Gqi5, Fluo-8 calcium fluorescence; vehicle 0%, full acetylcholine response 100%;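 active = activation above the run mean over all test wells plus 3 SD, cut at about 32% in these data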;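 also: peak over basal fluorescence ratio per well then scaled between controls; 0% = DMSO wells and 100% = acetylcholine at EC100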
CHRM4 antagonist – blocks acetylcholine activation of human M4 receptor; CHO-hM4 cells, ACh EC80, Fluo-8 calcium fluorescence; 360,000 compounds, 0.73% hits; inhibition, % at 3 µM;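 active = inhibition above its plate's cutoff, the mean inhibition of sample wells plus 3 SD, cut at about 27% in these data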;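 also: 0% = acetylcholine EC80 with DMSO and 100% = DMSO without agonist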
* hit, by the source's call. Sampled rows, rich in hits. Any-hit rate of the full collection: about 1.8%.

SMILES	M5 ag	CHRM5 antagonist	CHRM4 PAM	CHRM5 PAM	CHRM4 agonist	CHRM4 antagonist
CCN(CC)C(=O)COc1cccc2ccccc12	-3	-3	29*	11	0	20
CCOP(=O)(OCC)C(Nc1ccccc1)c1cccnc1 (stereo unspecified)	1	-1	-2	2	1	-12
CC(C)(C)OC(=O)NCCCCCc1cn([C@@H](CO)C(=O)NCCCCCCCCCCC(=O)N2CCN(C(=O)OC(C)(C)C)CC2)nn1	1	38*	-17	-40	34*	69*
Cc1ccnc(NS(=O)(=O)c2ccc(NC(=O)C34CC5CC(CC(C5)C3)C4)cc2)n1	-4	0	4	28*	0	-16
CCOc1ccc(S(=O)(=O)N(CC)CC(=O)NC2CCS(=O)(=O)C2)cc1 (stereo unspecified)	1	11	6	-6	2	-6
O=C(Cc1cccc(F)c1F)NC1CCCN(Cc2ccc(Cl)cc2)C1 (stereo unspecified)	-14	8	1	-1	3	-4
CCN(CC)c1ccc(C2C(C(=O)OCCOC(C)C)=C(C)NC3=C2C(=O)CCC3)cc1 (stereo unspecified)	-7	25	-20	-21	1	33*
COc1ccc(CCN2C(=O)CSC2=Nc2ccc(C)cc2C)cc1OC	-3	11	2	-6	0	-11
Oc1ccc(N2CCN(Cc3cc4c(cc3Br)OCCO4)CC2)cc1	-3	10	-10	1	4	14
O=C(NC(NC(=S)Nc1ccccc1)C(Cl)(Cl)Cl)c1cccc(Cl)c1 (stereo unspecified)	7	44*	-5	-10	13	9
CCN(CC)CCSc1nc2ccccc2n1Cc1ccccc1	-7	40*	-17	-17	2	36*
O=C(NCCCn1ccnc1)C1CCN(S(=O)(=O)c2cc([N+](=O)[O-])ccc2Cl)CC1	-10	-1	4	4	1	-22
O=C(CCN1CCCCC1)c1ccccc1	0	0	6	-1	0	-1
COc1ccc(OC)c(S(=O)(=O)Nc2ccc3[nH]c(=O)[nH]c3c2)c1	-2	-1	9	-1	1	-11
Cc1nn(CC(=O)NCCN2CCCCC2C)c(=O)c2cc(-c3ccccc3)nn12 (stereo unspecified)	-6	18	-5	32*	2	-2
CCOC(=O)/C(=C\c1ccccc1)C(=O)c1cc(C(C)=O)c(Nc2ccccc2)s1	-1	6	2	-4	1	-3
CCN(CC)C(=O)CSc1nc2ccccc2c(=O)n1OC(C)C	4	-15	19	23*	-3	-9
O=C(NNC(=O)c1cccc2ccccc12)c1ccc(-c2ccccc2)cc1	-2	6	-9	-16	20	-7
CC(C)(C)c1nnc(N/N=C/c2cc(Br)ccc2O)n(N)c1=O	9	20	-31	-22	29	34*
O=[N+]([O-])c1ccc(N2CCN(C(=S)Nc3ccc(F)cc3)CC2)cc1	8	13	-11	-19	15	4
CC(C)(C)OC(=O)NCc1ccc(CNC(=O)c2[nH]cnc2C(=O)NCC(=O)OCc2ccccc2)cc1	11	4	-14	-36	30	38*
COc1ccc(-c2csc(NC(=O)C3CC(=O)N(Cc4ccccc4)C3)n2)cc1OC (stereo unspecified)	3	6	-11	-13	17	0
Cc1cc(C(=O)CSc2nc3ccccc3[nH]2)c(C)n1CC1CCCO1 (stereo unspecified)	10	60*	-17	-23	35*	66*
Cc1cc(C)n(-c2nnc(C)n2/N=C/c2cc(Br)ccc2OCc2ccccc2)n1	-8	4	-11	-6	1	26*
CCOC(=O)C1(C)CCN1C(=O)COc1ccccc1 (stereo unspecified)	0	5	-1	-1	1	6
CCOC(=O)C1CCCN(C(=S)Nc2ccc(OC)cc2)C1 (stereo unspecified)	34*	7	-10	-18	7	11
CCc1ccc(NC(=O)CS(=O)CC(=O)NCC2OCCc3ccccc32)cc1 (stereo unspecified)	-5	-1	0	3	0	-5
